Measured values from ChEMBL document CHEMBL3616436, “Synthesis, cytotoxicity and antimicrobial activity of thiourea derivatives incorporating 3-(trifluoromethyl)phenyl moiety” (Eur J Med Chem, 2015).
Converted amounts (≈) assume the structure as drawn. The source made the active and inactive calls. No cut-off for these calls is given here.

Experiments:
[1] = target: T1, DNA topoisomerase 4 (Staphylococcus epidermidis) (UniProt Q5HPI6+Q5HPI5); experiment: Inhibition of decatenation activity of DNA topoisomerase 4 in Staphylococcus epidermidis ATCC 12228 using kDNA as substrate at 1 to 4 ug/ml after 1 hr using ethidium bromide staining by agarose gel electrophoresis; format: protein assay
T1 sequence (Q5HPI5 whole entry, looked up): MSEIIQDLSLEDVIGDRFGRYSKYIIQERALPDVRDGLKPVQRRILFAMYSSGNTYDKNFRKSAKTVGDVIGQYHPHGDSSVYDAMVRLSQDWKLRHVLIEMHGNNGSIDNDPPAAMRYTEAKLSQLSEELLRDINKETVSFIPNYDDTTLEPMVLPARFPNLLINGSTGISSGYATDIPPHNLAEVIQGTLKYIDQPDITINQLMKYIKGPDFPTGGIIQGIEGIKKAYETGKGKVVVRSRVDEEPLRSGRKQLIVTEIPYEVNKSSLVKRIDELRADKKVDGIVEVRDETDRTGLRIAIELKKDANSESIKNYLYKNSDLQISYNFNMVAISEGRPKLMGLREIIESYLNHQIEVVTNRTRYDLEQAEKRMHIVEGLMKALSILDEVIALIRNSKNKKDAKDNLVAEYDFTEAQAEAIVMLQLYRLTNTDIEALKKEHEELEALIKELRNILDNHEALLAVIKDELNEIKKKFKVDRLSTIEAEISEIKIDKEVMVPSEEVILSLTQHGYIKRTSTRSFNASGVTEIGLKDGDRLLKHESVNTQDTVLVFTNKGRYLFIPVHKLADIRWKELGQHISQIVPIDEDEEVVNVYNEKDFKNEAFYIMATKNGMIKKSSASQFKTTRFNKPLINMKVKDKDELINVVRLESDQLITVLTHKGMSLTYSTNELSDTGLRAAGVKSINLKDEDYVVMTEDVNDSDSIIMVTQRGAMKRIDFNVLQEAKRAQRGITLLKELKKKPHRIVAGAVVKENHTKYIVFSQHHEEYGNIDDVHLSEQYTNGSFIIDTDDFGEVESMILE
T1 sequence (Q5HPI6 whole entry, looked up): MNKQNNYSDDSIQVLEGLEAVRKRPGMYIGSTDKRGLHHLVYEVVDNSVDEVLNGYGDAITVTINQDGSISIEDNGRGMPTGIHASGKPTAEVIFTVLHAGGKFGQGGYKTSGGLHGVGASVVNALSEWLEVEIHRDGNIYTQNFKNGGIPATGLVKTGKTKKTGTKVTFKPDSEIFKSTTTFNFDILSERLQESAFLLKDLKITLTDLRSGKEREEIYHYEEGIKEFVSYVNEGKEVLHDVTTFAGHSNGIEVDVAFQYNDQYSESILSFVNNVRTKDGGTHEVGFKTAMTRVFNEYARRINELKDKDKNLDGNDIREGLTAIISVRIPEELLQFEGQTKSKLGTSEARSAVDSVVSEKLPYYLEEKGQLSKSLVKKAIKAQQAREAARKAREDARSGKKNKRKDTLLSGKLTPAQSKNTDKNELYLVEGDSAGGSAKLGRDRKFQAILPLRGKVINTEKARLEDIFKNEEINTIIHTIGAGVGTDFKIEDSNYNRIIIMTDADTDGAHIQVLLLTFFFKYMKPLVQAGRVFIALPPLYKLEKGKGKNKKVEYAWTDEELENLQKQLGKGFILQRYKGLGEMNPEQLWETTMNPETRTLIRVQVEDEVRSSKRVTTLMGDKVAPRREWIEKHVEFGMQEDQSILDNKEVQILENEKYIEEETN

[2] = target: T2, Topoisomerase IV (Staphylococcus aureus) (UniProt P0C1U9+P0C1S7); experiment: Inhibition of decatenation activity of DNA topoisomerase 4 in hospital methicillin-resistant Staphylococcus aureus 53/05 using kDNA as substrate at 1 to 4 ug/ml after 1 hr using ethidium bromide staining by agarose gel electrophoresis; format: protein-complex assay
[3] = target: T2, Topoisomerase IV (Staphylococcus aureus); experiment: Inhibition of decatenation activity of DNA topoisomerase 4 in hospital methicillin-resistant Staphylococcus aureus 57/05 using kDNA as substrate at 1 to 4 ug/ml after 1 hr using ethidium bromide staining by agarose gel electrophoresis; format: protein-complex assay
[4] = target: T2, Topoisomerase IV (Staphylococcus aureus); experiment: Inhibition of decatenation activity of DNA topoisomerase 4 in hospital methicillin-resistant Staphylococcus aureus 80/05 using kDNA as substrate at 1 to 4 ug/ml after 1 hr using ethidium bromide staining by agarose gel electrophoresis; format: protein-complex assay
[5] = target: T1, DNA topoisomerase 4 (Staphylococcus epidermidis); experiment: Inhibition of decatenation activity of DNA topoisomerase 4 in hospital methicillin-resistant Staphylococcus epidermidis 31/04 using kDNA as substrate at 1 to 4 ug/ml after 1 hr using ethidium bromide staining by agarose gel electrophoresis; format: protein assay
[6] = target: T1, DNA topoisomerase 4 (Staphylococcus epidermidis); experiment: Inhibition of decatenation activity of DNA topoisomerase 4 in hospital methicillin-resistant Staphylococcus epidermidis 62/04 using kDNA as substrate at 1 to 4 ug/ml after 1 hr using ethidium bromide staining by agarose gel electrophoresis; format: protein assay
[7] = target: T1, DNA topoisomerase 4 (Staphylococcus epidermidis); experiment: Inhibition of decatenation activity of DNA topoisomerase 4 in hospital methicillin-resistant Staphylococcus epidermidis 63/04 using kDNA as substrate at 1 to 4 ug/ml after 1 hr using ethidium bromide staining by agarose gel electrophoresis; format: protein assay
[8] = test system: Staphylococcus epidermidis; experiment: Inhibition of biofilm formation in Staphylococcus epidermidis 62/04 after 24 hrs using MTT staining by spectrophotometer analysis; format: functional, organism-based; conditions: 62/04, 24 h
Summary of the method: (§1)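 Biofilm was grown for 24 h at 37 °C in TSB with 0.5% glucose from 10^7 CFU/mL inoculum, mixed 1:1 with compound. Final concentrations were 0.125–4 or 0.25–8 µg/ml. Wells were PBS-washed and MTT-stained for 2 h at 37 °C, solubilized in DMSO/glycine buffer and read at 554 nm. IC50 (50% inhibition of biofilm formation) was taken from the dose-response curve; quadruplicates.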

[9] = test system: Staphylococcus epidermidis; experiment: Inhibition of biofilm formation in Staphylococcus epidermidis 76/04 after 24 hrs using MTT staining by spectrophotometer analysis; format: functional, organism-based; conditions: 76/04, 24 h; summary of the method: as §1
[10] = test system: Staphylococcus epidermidis; experiment: Inhibition of biofilm formation in Staphylococcus epidermidis […]/[…] at 4 ug/ml after 24 hrs using MTT staining by spectrophotometer analysis; format: functional; conditions: 16/04, 24 h
[11] = test system: Staphylococcus epidermidis; experiment: Inhibition of biofilm formation in Staphylococcus epidermidis 23/04 at 4 ug/ml after 24 hrs using MTT staining by spectrophotometer analysis; format: functional; conditions: 23/04, 24 h
[12] = test system: WIL2-NS; experiment: Cytotoxicity against human WIL2-NS cells after 96 hrs by MTT assay; format: functional
Summary of the method: (§2)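 Leukaemia/lymphoma lines seeded at 1×10^5 cells/ml in RPMI-1640 with 10% FCS and penicillin/streptomycin; incubated with serial dilutions at 37°C, 5% CO2; viability by MTT after 96 h; value is concentration reducing proliferation by 50%, with untreated controls undergoing at least three rounds of multiplication.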

[13] = test system: CCRF-SB; experiment: Cytotoxicity against human CCRF-SB cells after 96 hrs by MTT assay; format: functional; summary of the method: as §2
[14] = test system: Staphylococcus aureus; experiment: Antimicrobial activity against Staphylococcus aureus ATCC 29213 at 400 ug after 18 hrs by disc-diffusion method; format: functional; conditions: ATCC 29213, 18 h, read-out: IZ
Summary of the method: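 Disc diffusion on Mueller-Hinton II agar per CLSI; 9 mm paper discs loaded with 400 µg compound from DMSO solution, dried, placed on agar; growth inhibition zone diameter read after 18 h at 35°C.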

[15] = test system: Staphylococcus epidermidis; experiment: Antimicrobial activity against Staphylococcus epidermidis ATCC 12228 after 18 hrs by twofold serial microdilution method; format: functional; conditions: ATCC 12228, 18 h
[16] = test system: Staphylococcus epidermidis; experiment: Antimicrobial activity against hospital methicillin-resistant Staphylococcus epidermidis 31/04 after 18 hrs by twofold serial microdilution method; format: functional; conditions: 31/04, 18 h
Summary of the method: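 Twofold serial microdilution in Mueller-Hinton broth. Compound stock was made in DMSO and diluted in sterile water. Tested range was 0.125–512 µg/mL. Final inoculum was 10^5 CFU/mL. Plates were incubated 18 h at 35 °C. MIC is the lowest concentration preventing visible growth.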

[17] = test system: Staphylococcus aureus; experiment: Ratio of ciprofloxacin MIC to compound MIC for hospital methicillin-resistant Staphylococcus aureus 79/05 after 18 hrs by twofold serial microdilution method; format: functional
Summary of the method: (§3)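 Ratio of MICs for ciprofloxacin and test agent, each from twofold serial broth microdilution in Mueller-Hinton broth following CLSI guidelines. DMSO stock was diluted in sterile water to 0.125–512 µg/mL, with a final inoculum of 10^5 CFU/mL.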

[18] = test system: Staphylococcus aureus; experiment: Ratio of ciprofloxacin MIC to compound MIC for hospital methicillin-resistant Staphylococcus aureus 80/05 after 18 hrs by twofold serial microdilution method; format: functional; summary of the method: as §3
[19] = target: T2, Topoisomerase IV (Staphylococcus aureus); experiment: Inhibition of decatenation activity of DNA topoisomerase 4 in Staphylococcus aureus NCTC 4163 using kDNA as substrate at 32 ug/ml […] using ethidium bromide staining by agarose gel electrophoresis; format: protein-complex assay
[20] = target: T1, DNA topoisomerase 4 (Staphylococcus epidermidis); experiment: Inhibition of decatenation activity of DNA topoisomerase 4 in Staphylococcus epidermidis ATCC 35984 using kDNA as substrate at 32 ug/ml after 1 hr using ethidium bromide staining by agarose gel electrophoresis; format: protein assay
[21] = target: T2, Topoisomerase IV (Staphylococcus aureus); experiment: Inhibition of decatenation activity of DNA topoisomerase 4 in hospital methicillin-resistant Staphylococcus aureus 54/05 using kDNA as substrate at 32 ug/ml after 1 hr using ethidium bromide staining by agarose gel electrophoresis; format: protein-complex assay
[22] = target: T2, Topoisomerase IV (Staphylococcus aureus); experiment: Inhibition of decatenation activity of DNA topoisomerase 4 in hospital methicillin-resistant Staphylococcus aureus 79/05 using kDNA as substrate at 32 ug/ml after 1 hr using ethidium bromide staining by agarose gel electrophoresis; format: protein-complex assay
[23] = target: T2, Topoisomerase IV (Staphylococcus aureus); experiment: Inhibition of decatenation activity of DNA topoisomerase 4 in hospital methicillin-resistant Staphylococcus aureus 522/11 using kDNA as substrate at 32 ug/ml after 1 hr using ethidium bromide staining by agarose gel electrophoresis; format: protein-complex assay
[24] = target: T1, DNA topoisomerase 4 (Staphylococcus epidermidis); experiment: Inhibition of decatenation activity of DNA topoisomerase 4 in hospital methicillin-resistant Staphylococcus epidermidis 76/04 using kDNA as substrate at 32 ug/ml after 1 hr using ethidium bromide staining by agarose gel electrophoresis; format: protein assay
[25] = target: T2, Topoisomerase IV (Staphylococcus aureus); experiment: Inhibition of decatenation activity of DNA topoisomerase 4 in Staphylococcus aureus NCTC 4163 using kDNA as substrate at 1 to 4 ug/ml […] using ethidium bromide staining by agarose gel electrophoresis; format: protein-complex assay
[26] = target: T1, DNA topoisomerase 4 (Staphylococcus epidermidis); conditions: 24/04, at 1 to 4 µg/mL

SMILES	inhibition [1]	inhibition [2]	inhibition [3]	inhibition [4]	inhibition [5]	inhibition [6]	inhibition [7]	IC50 [8] [µg/mL]	IC50 [9] [µg/mL]	inhibition at 4 µg/mL [10] [%]	inhibition at 4 µg/mL [11] [%]	CC50 [12] [µM]	CC50 [13] [µM]	zone of inhibition at 400 µg/disc [14] [mm]	MIC [15] [µg/mL]	MIC [16] [µg/mL]	Ratio [17]	Ratio [18]	inhibition [19]	inhibition [20]	also measured
FC(F)(F)c1cccc(NC(=S)Nc2cccc(Br)c2)c1	Active	Active	Active	Active	Active	Active	Active	1.98 (≈ 5.28 µM)	2.98 (≈ 7.94 µM)	61.7	71.6	9.9	9	29	2 (≈ 5.33 µM)	2 (≈ 5.33 µM)	128	128	Active	Active	inhibition [21]: Active; inhibition [22]: Active; inhibition [23]: Active; inhibition [24]: Active; inhibition [25]: Active; inhibition [26]: Active
Fc1cccc(NC(=S)Nc2cccc(C(F)(F)F)c2)c1	–	–	–	–	–	–	–	–	–	–	–	–	–	21	8 (≈ 25.5 µM)	8 (≈ 25.5 µM)	128	128	–	–	–
FC(F)(F)c1cccc(NC(=S)Nc2ccc(Cl)cc2)c1	–	–	–	–	–	–	–	–	–	–	–	13	11	12	8 (≈ 24.2 µM)	16 (≈ 48.4 µM)	128	128	–	–	–
Fc1ccc(NC(=S)Nc2cccc(C(F)(F)F)c2)cc1Cl	Active	Active	Active	Active	Active	Active	Active	0.97 (≈ 2.78 µM)	2.85 (≈ 8.17 µM)	72	77.9	9	9.5	30	2 (≈ 5.73 µM)	1 (≈ 2.87 µM)	128	128	Active	Active	inhibition [21]: Active; inhibition [22]: Active; inhibition [23]: Active; inhibition [24]: Active; inhibition [25]: Active; inhibition [26]: Active
FC(F)(F)c1cccc(NC(S)=Nc2ccc(Cl)c(Cl)c2)c1	–	–	–	–	–	–	–	–	–	–	–	8	8.8	15	2 (≈ 5.48 µM)	1 (≈ 2.74 µM)	128	128	–	–	–
O=C(O)c1cn(C2CC2)c2cc(N3CCNCC3)c(F)cc2c1=O [CIPROFLOXACIN]	Active	Active	Active	Active	Active	Active	Active	4.81 (≈ 14.5 µM)	7.93 (≈ 23.9 µM)	42	5.71	–	–	22	0.25 (≈ 0.754 µM)	64 (≈ 193 µM)	–	–	Active	Active	inhibition [21]: Active; inhibition [22]: Active; inhibition [23]: Active; inhibition [24]: Active; inhibition [25]: Active; inhibition [26]: Active
FC(F)(F)c1cccc(NC(S)=NCc2ccccc2)c1	–	–	–	–	–	–	–	–	–	–	–	–	–	16	32 (≈ 103 µM)	16 (≈ 51.6 µM)	128	128	–	–	–
FC(F)(F)c1cccc(NC(=S)NCCc2ccccc2)c1	–	–	–	–	–	–	–	–	–	–	–	–	–	15	16 (≈ 49.3 µM)	16 (≈ 49.3 µM)	128	128	–	–	–
